Compound activity: PubChem, several laboratories
SR-BI HDL uptake: mouse SR-BI HDL lipid transfer inhibition; ldlA[mSR-BI] CHO cells, DiI-HDL uptake fluorescence, 3 h; Q61009; inhibition, % at 12.5 µM; 320,000 compounds, 0.96% hits;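 active means mean replicate inhibition of at least 70% and a set share of replicates each scoring 70 or more; inconclusive means meets just one of the two criteria; inactive means fails both criteria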;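 further: 0% = median of neutral control wells and 100% = median of positive control wells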
Target sequence (Q61009 whole entry, looked up): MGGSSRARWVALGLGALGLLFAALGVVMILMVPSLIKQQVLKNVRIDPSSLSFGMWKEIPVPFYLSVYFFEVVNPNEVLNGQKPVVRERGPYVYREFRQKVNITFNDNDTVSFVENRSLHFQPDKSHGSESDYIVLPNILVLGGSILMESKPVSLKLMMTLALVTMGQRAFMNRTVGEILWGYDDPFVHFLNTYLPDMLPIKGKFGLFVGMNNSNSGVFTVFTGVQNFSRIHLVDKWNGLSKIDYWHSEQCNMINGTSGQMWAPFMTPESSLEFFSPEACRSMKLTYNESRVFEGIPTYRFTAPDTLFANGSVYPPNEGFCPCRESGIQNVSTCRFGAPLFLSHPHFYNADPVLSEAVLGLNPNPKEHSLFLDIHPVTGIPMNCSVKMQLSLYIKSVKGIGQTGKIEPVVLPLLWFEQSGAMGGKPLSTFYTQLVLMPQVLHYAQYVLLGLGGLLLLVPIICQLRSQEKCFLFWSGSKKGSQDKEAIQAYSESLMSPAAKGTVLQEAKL
TMEM16A act: activates or potentiates the mouse TMEM16A chloride channel; Q8BHY3; HEK293 TMEM16A/YFP-H148Q/I152L, iodide quench fluorescence; stronger effect = lower value; B-score at 10 µM; 340,000 compounds, 0.3% hits;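 active means fluorescence-ratio B-score plate-corrected deviation score at least 3 library SD below zero, with starting fluorescence score within 5 deviations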;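 further: channel opened by trigger with iodide after compound preincubation; score built on the fluorescence ratio of max minus min over baseline; more negative score means more quench and so TMEM16A activation or potentiation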
FID counter: displaces DNA intercalator in HCV helicase counter-screen; DNA fluorescent intercalator displacement, fluorescence; inhibition, % at 7.9 µM; 290,000 compounds, 0.17% hits; in the data active means inhibition above about 37%;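 further: 0% = vehicle and 100% = reference compound; higher means more ethidium bromide displaced from hairpin DNA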
Kir21 inh: Kir2.1 (mouse) channel inhibition; AID 1672; 310,000 compounds, 0.85% hits; P35561; B-score at 10 µM; HEK293-Kir2.1, FluxOR thallium flux fluorescence; stronger effect = lower value;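 active means fluorescence ratio B-score at or below minus 3 SD of library scores, with starting-brightness B-score within 2 SD, cut at about -4.2 in these data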;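 further: channel flux triggered by added potassium and thallium sulfate stimulus; B-score of peak minus minimum fluorescence over baseline after thallium stimulus; more negative B-score means stronger Kir2.1 block with less thallium influx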
SR-BI DiI-HDL act: activators of SR-BI mediated HDL lipid uptake | 320,000 compounds, 0.096% hits | activation, % at 12.5 µM | CHO ldlA[mSR-BI] cells, DiI-HDL uptake fluorescence, 3 h; 100 = double the neutral-control signal;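 active means mean replicate activation of at least 60% and every replicate at or above 60%; inconclusive means mean or all-replicate condition met, but not both; inactive means mean below 60% and not all replicates reaching 60%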;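 further: 0% = median plate neutral-control signal and 100% = twice that signal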
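Material – SR-BI-overexpressing, LDLR-lacking CHO cells · Medium – BSA-supplemented, HEPES-buffered Ham's F12, pH 7.4 · Doses – single concentration · Times – compound with DiI-HDL co-incubation, 3 h at 37 °C · Measured by – bottom-read fluorescence, 550/595 nm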
ANO1 block: mouse TMEM16A channel inhibition, primary screen; normalized B-score (activity score, 25-100; higher = stronger inhibition) at 10 µM; 310,000 compounds, 1.2% hits; HEK293 TMEM16A/YFP iodide influx fluorescence, ionomycin; AID 588511;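 active means ratio plate-corrected score three or more library SD toward inhibition, starting fluorescence score within five deviations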;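 further: score derived from kinetic fluorescence span divided by baseline fluorescence per well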
Numbers without * were called inactive; i = inactive; u = inconclusive; x = no result given. Compounds with a hit are over-represented: about 3% of the library has one in this group of screens.

SMILES	SR-BI HDL uptake	TMEM16A act	FID counter	Kir21 inh	SR-BI DiI-HDL act	ANO1 block
Cc1ccc(Nc2nc(=O)c3cccnc3s2)c(Br)c1	0	i	-11	-0.61	0	i
O=C(CSCc1ccccc1Br)NC1CC1	4	i	-1	0.74	-4	i
CC(C)CCNCC(O)CON=C1c2ccccc2-c2ccccc21 (configuration not stated)	43	i	35	-4.5*	-43	i
COc1ccc(Nc2nc(-c3ccc4c(c3)NC(=O)CO4)cs2)cc1	44	i	-4	-1.9	-44	i
O=C(N/N=C/c1nn(-c2ccccc2)cc1-c1ccc(Cl)cc1)c1ccncc1	x	x	3	-0.22	x	25*
O=C1C=C(c2ccc(F)cc2OCc2ccccc2)C[C@@H](c2ccc(Cl)cc2)C1	-13	i	x	x	13	x
Cc1cc(SCC(=O)Nc2cccc(S(=O)(=O)N3CCOCC3)c2)nc2ccccc12	79*	i	-22	2.2	-79	i
O=[N+]([O-])c1ccc(N2CCOCC2)cc1NCc1ccccc1	48	i	2	0.85	-48	i
CC1=CC(=C(C#N)c2nc3ccccc3s2)C=C(C)N1Cc1ccco1	109*	i	5	-0.11	-109	i
Cc1noc(C)c1COc1ccc(C(=O)OCc2nnc(-c3ccc(Cl)cc3)o2)cc1	3	-5*	-8	-1.1	-3	i
CCOC(=O)/C(=C/c1ccc(OC(=O)c2ccncc2)cc1)C(C)=O	11	i	6	-1	-11	i
NC(=O)c1ccc(OCC(=O)N2CCNC2=O)cc1	-10	i	x	x	10	x
CCOC(=O)Nc1nc(-c2ccccc2)c(C(=O)c2ccc(Cl)cc2)s1	83*	i	-11	0.41	-83	i
COc1ccccc1/C=C1/C(=O)N(c2ccccc2)N=C1C	18	i	-8	0.52	-18	i
CC(=O)Nc1ccc(Nc2nc(-c3sc(C)nc3C)cs2)cc1	74*	i	-19	-1.6	-74	i
CN(C(=O)c1cccc(NC(=O)Cc2ccc(NC(=O)C3CCCN(C(=O)C4CCCC4)C3)cc2)c1)C1CCCCC1 (configuration not stated)	83*	x	x	x	-83	x
C=CCNCC(=O)N1N=C(c2ccc3ccccc3c2)CC1c1ccc(OC)cc1 (configuration not stated)	8	i	22	-4.3*	-8	i
COCCN1C(=S)N[C@@H](c2cccc(F)c2)C(C(=O)OC)=C1C	x	x	15	-6.8*	x	i
CCn1c(SCC(=O)N2CCCC2=O)nnc1-c1cccs1	-96	i	x	x	96*	x
OCC(Cc1ccccc1)Nc1c2ccccc2nc2ccccc12 (configuration not stated)	8	i	3	-8.6*	-8	i
CC(C)C[C@@]12C(=O)N(c3cccc(Br)c3)C(=O)N1[C@H](c1ccc(F)cc1)[C@@H]1C(=O)N(C3CCCCC3)C(=O)[C@@H]12	-11	-7.6*	x	-0.01	11	i
[O-][n+]1ccc(C(O)c2ccccc2)cc1 (configuration not stated)	-17	i	0	-1.4	17	i
C/C(CC(=O)NC12CC3CC(CC(C3)C1)C2)=N\NC(=O)c1ccc(F)cc1	x	i	-17	0.01	x	i
CCOc1ccc(CNc2ccc3c(c2)nc(C)n3C)cc1	-17	i	5	x	17	i
CCN(CC)CCNC(=O)c1ccc(NC(=O)c2ccc(COc3ccccc3)cc2)cc1	5	i	38*	0.45	-5	i
COc1cc(OC)c(/C=N/NC(=O)c2ccc(NC(C)=O)cc2)cc1Br	u	i	-5	1.9	-71	x
Cc1ccccc1NS(=O)(=O)c1ccc(C(=O)NNC(=O)c2ccccc2O)cc1	84*	i	x	0.75	-84	i
O=[N+]([O-])c1cc([N+](=O)[O-])c2oc(-c3ccccc3)c(Br)c2c1O	13	i	47*	-0.97	-13	x
COc1ccc(-c2[nH]c(-c3ccc(SC)cc3)nc2SCC(=O)Nc2nccs2)cc1	87*	i	3	2.5	-87	i
